# Calls of active or inactive are those of the source.
# Tests used:
# IGROV-1 = assay: Cytotoxicity against human IGROV1 cells by sulforhodamine B assay; assay type: functional; conditions: for TGI: read-out: pTGI (converted)
# How it was run: (§1)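 NCI Developmental Therapeutics Program 60-cell-line human tumor panel screen, run at NCI. A single-concentration pre-screen was followed by a five-concentration dose-response in 10-fold steps. GI50 is the concentration that reduces growth of treated cells to half that of untreated control cells. TGI is the concentration that completely halts growth.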
# 786-0 = assay: Cytotoxicity against human 786-0 cells by sulforhodamine B assay; assay type: functional; conditions: for TGI: read-out: pTGI (converted)
# How it was run: (§2)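 Run at NCI in the DTP 60-cell-line human tumor panel by standard procedure. Compounds were first screened at a single concentration, then tested at five tenfold-spaced concentrations. GI50 is the concentration reducing treated-cell growth to half that of untreated controls; TGI is the concentration completely halting growth.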
# M14 = assay: Cytotoxicity against human M14 cells assessed as cell growth at 8 nM by sulforhodamine B assay relative to control; assay type: functional; conditions: read-out: Activity
# HT-29 [1] = assay: Cytotoxicity against human HT-29 cells assessed as cell growth at 8 nM by sulforhodamine B assay relative to control; assay type: functional; conditions: read-out: Activity
# MDA-MB-231 [2] = assay: Cytotoxicity against human MDA-MB-231 cells by sulforhodamine B assay; assay type: functional; conditions: for TGI: read-out: pTGI (converted); how it was run: as §1
# T47D [3] = assay: Cytotoxicity against human T47D cells by sulforhodamine B assay; assay type: functional; how it was run: as §1
# Mus musculus = assay: Acute toxicity in athymic nude mouse assessed as mortality at 400 mg/kg, […] after 19 days; assay type: organism-based; set-up: dose 400 mg/kg, route intraperitoneal; conditions: in vivo, ip, 456 h
# HOP-92 = assay: Cytotoxicity against human HOP92 cells assessed as cell growth at 8 nM by sulforhodamine B assay relative to control; assay type: functional; conditions: read-out: Activity
# HOP-62 = assay: Cytotoxicity against human HOP62 cells assessed as cell growth at 8 nM by sulforhodamine B assay relative to control; assay type: functional; conditions: read-out: Activity
# A498 [4] = assay: Cytotoxicity against human A498 cells assessed as cell growth at 8 nM by sulforhodamine B assay relative to control; assay type: functional; conditions: read-out: Activity; how it was run: as §2
# TK-10 = assay: Cytotoxicity against human TK10 cells assessed as cell growth at 8 nM by sulforhodamine B assay relative to control; assay type: functional; conditions: read-out: Activity
# MDA-MB-435 [5] = assay: Cytotoxicity against human MDA-MB-435 cells assessed as cell growth at 8 nM by sulforhodamine B assay relative to control; assay type: functional; conditions: read-out: Activity
# RPMI-8226 = assay: Cytotoxicity against human RPMI8226 cells assessed as cell growth at 80 nM by sulforhodamine B assay relative to control; assay type: functional; conditions: read-out: Activity
# OVCAR-5 = assay: Cytotoxicity against human OVCAR5 cells assessed as cell growth at 80 nM by sulforhodamine B assay relative to control; assay type: functional; conditions: read-out: Activity
# RXF 393 [6] = assay: Cytotoxicity against human RXF393 cells assessed as cell growth at 80 nM by sulforhodamine B assay relative to control; assay type: functional; conditions: read-out: Activity
# T47D [7] = assay: Cytotoxicity against human T47D cells assessed as cell growth at 80 nM by sulforhodamine B assay relative to control; assay type: functional; conditions: read-out: Activity
# EKVX = assay: Cytotoxicity against human EKVX cells assessed as cell growth at 800 nM by sulforhodamine B assay relative to control; assay type: functional; conditions: read-out: Activity
# SF-295 = assay: Cytotoxicity against human SF295 cells assessed as cell growth at 800 nM by sulforhodamine B assay relative to control; assay type: functional; conditions: read-out: Activity
# U-251 = assay: Cytotoxicity against human U251 cells assessed as cell growth at 800 nM by sulforhodamine B assay relative to control; assay type: functional; conditions: read-out: Activity
# UACC-62 = assay: Cytotoxicity against human UACC62 cells assessed as cell growth at 800 nM by sulforhodamine B assay relative to control; assay type: functional; conditions: read-out: Activity
# OVCAR-3 = assay: Cytotoxicity against human OVCAR3 cells assessed as cell growth at 800 nM by sulforhodamine B assay relative to control; assay type: functional; conditions: read-out: Activity
# RXF 393 [8] = assay: Cytotoxicity against human RXF393 cells assessed as cell growth at 800 nM by sulforhodamine B assay relative to control; assay type: functional; conditions: read-out: Activity
# Hs-578T [9] = assay: Cytotoxicity against human Hs578T cells assessed as cell growth at 800 nM by sulforhodamine B assay relative to control; assay type: functional; conditions: read-out: Activity
# HT-29 [10] = assay: Cytotoxicity against human HT-29 cells assessed as cell growth at 8 uM by sulforhodamine B assay relative to control; assay type: functional; conditions: read-out: Activity
# KM12 = assay: Cytotoxicity against human KM12 cells assessed as cell growth at 8 uM by sulforhodamine B assay relative to control; assay type: functional; conditions: read-out: Activity
# PC-3 [11] = assay: Cytotoxicity against human PC3 cells assessed as cell growth at 8 uM by sulforhodamine B assay relative to control; assay type: functional; conditions: read-out: Activity
# MDA-MB-435 [12] = assay: Cytotoxicity against human MDA-MB-435 cells assessed as cell growth at 8 uM by sulforhodamine B assay relative to control; assay type: functional; conditions: read-out: Activity
# NCI-H522 = assay: Cytotoxicity against human NCI-H522 cells assessed as cell growth at 80 uM by sulforhodamine B assay relative to control; assay type: functional; conditions: read-out: Activity
# SK-MEL-28 = assay: Cytotoxicity against human SK-MEL-28 cells assessed as cell growth at 80 uM by sulforhodamine B assay relative to control; assay type: functional; conditions: read-out: Activity
# A498 [13] = assay: Cytotoxicity against human A498 cells assessed as cell growth at 80 uM by sulforhodamine B assay relative to control; assay type: functional; conditions: read-out: Activity; how it was run: as §2
# ACHN = assay: Cytotoxicity against human ACHN cells assessed as cell growth at 80 uM by sulforhodamine B assay relative to control; assay type: functional; conditions: read-out: Activity; how it was run: as §2
# PC-3 [14] = assay: Cytotoxicity against human PC3 cells assessed as cell growth at 80 uM by sulforhodamine B assay relative to control; assay type: functional; conditions: read-out: Activity
# MDA-MB-231 [15] = assay: Cytotoxicity against human MDA-MB-231 cells assessed as cell growth at 80 uM by sulforhodamine B assay relative to control; assay type: functional; conditions: read-out: Activity
# Hs-578T [16] = assay: Cytotoxicity against human Hs578T cells assessed as cell growth at 80 uM by sulforhodamine B assay relative to control; assay type: functional; conditions: read-out: Activity
# SW-620 = assay: Antitumor activity against human SW620 cells xenografted in mouse assessed as tumor cell killing at 4.7 mg/kg, ip qd for 4 days by MTT assay; assay type: functional, organism-based; set-up: dose 4.7 mg/kg
# How it was run: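 Hollow-fiber assay in mice. Tumor lines were grown in RPMI-1640 with 10% FBS and 2 mM glutamine. Cells at 2 × 10^6 cells/ml were loaded into 1 mm PVDF fibers (500,000 Da cutoff), heat-sealed at 2 cm and held 24–48 h at 37 °C, 5% CO2 before implantation. Compound was given IP. Fibers were collected the day after the fourth treatment for MTT (OD 540 nm, group means). A ≥50% cut in percent net growth versus vehicle counted as positive.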
# [17] = tested on: Mycobacterium intracellulare; assay: Antimicrobial activity against Mycobacterium intracellular ATCC 23068 after 5 days by MABA assay; assay type: functional, organism-based; conditions: ATCC 23068, 120 h
# How it was run: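 M. intracellulare was tested by a modified Franzblau method. Samples were serially diluted in 20% DMSO/saline, run in duplicate, and inocula were adjusted by OD630. […] IC50 is 50% growth inhibition; MIC is the lowest concentration with no detectable growth.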
# MOLT-4 = assay: Cytotoxicity against human MOLT4 cells by sulforhodamine B assay; assay type: functional; how it was run: as §1
smiles,measurement,setting,value
C/C=C1\NC(=O)[C@H](Cc2ccccc2)NC(=O)[C@@H](C(C)C)NC(=O)[C@@H]([C@@H](C)CC)NC(=O)[C@H](NC(=O)[C@H](NC(=O)[C@H](CCCNCc2ccc(F)c(C)c2)NC(=O)[C@H]2CCCN2C(=O)[C@H](NC(=O)[C@@H](NC(=O)[C@@H](NC(=O)[C@H](NC(=O)CCCC(C)C)C(C)C)[C@@H](C)O)C(C)C)C(C)C)[C@@H](C)CC)[C@@H](C)OC(=O)[C@H](C(C)C)NC1=O,GI50,IGROV-1,708 nM
same,TGI,IGROV-1,1860 nM
same,GI50,786-0,1290 nM
same,LC50,786-0,4170 nM
same,TGI,786-0,2340 nM
same,growth at 0.008 µM,M14,105%
same,growth at 0.008 µM,HT-29 [1],100%
same,GI50,MDA-MB-231 [2],1450 nM
same,LC50,MDA-MB-231 [2],6920 nM
same,TGI,MDA-MB-231 [2],3160 nM
same,GI50,T47D [3]; read-out: GI50,144 nM
same,TGI,T47D [3]; read-out: TGI,327 nM
same,GI50,T47D [3]; read-out: pGI50 (converted),145 nM
same,TGI,T47D [3]; read-out: pTGI (converted),331 nM
same,Activity,Mus musculus,Toxic
same,growth at 0.008 µM,HOP-92,104%
same,growth at 0.008 µM,HOP-62,101%
same,growth at 0.008 µM,A498 [4],102%
same,growth at 0.008 µM,TK-10,112%
same,growth at 0.008 µM,MDA-MB-435 [5],109%
same,growth at 0.08 µM,RPMI-8226,129%
same,growth at 0.08 µM,OVCAR-5,96%
same,growth at 0.08 µM,RXF 393 [6],106%
same,growth at 0.08 µM,T47D [7],90%
same,growth at 0.8 µM,EKVX,50%
same,growth at 0.8 µM,SF-295,89%
same,growth at 0.8 µM,U-251,27%
same,growth at 0.8 µM,UACC-62,93%
same,growth at 0.8 µM,OVCAR-3,39%
same,growth at 0.8 µM,RXF 393 [8],88%
same,growth at 0.8 µM,Hs-578T [9],-5%
same,growth at 8 µM,HT-29 [10],-62%
same,growth at 8 µM,KM12,-85%
same,growth at 8 µM,PC-3 [11],-95%
same,growth at 8 µM,MDA-MB-435 [12],-95%
same,growth at 80 µM,NCI-H522,-2%
same,growth at 80 µM,SK-MEL-28,1%
same,growth at 80 µM,A498 [13],-100%
same,growth at 80 µM,ACHN,-100%
same,growth at 80 µM,PC-3 [14],-76%
same,growth at 80 µM,MDA-MB-231 [15],-89%
same,growth at 80 µM,Hs-578T [16],-30%
same,Activity,SW-620,inactive
same,IC50,[17],> 20000 nM
same,MBC,[17],> 20 µM
same,MIC,[17],> 20 µM
same,GI50,MOLT-4,2140 nM
same,LC50,MOLT-4,> 75900 nM
C/C=C1\NC(=O)[C@H](Cc2ccccc2)NC(=O)[C@@H](C(C)C)NC(=O)[C@@H]([C@@H](C)CC)NC(=O)[C@H](NC(=O)[C@H](NC(=O)[C@H](CCCNCc2ccc(N3CCOCC3)cc2)NC(=O)[C@H]2CCCN2C(=O)[C@H](NC(=O)[C@@H](NC(=O)[C@@H](NC(=O)[C@H](NC(=O)CCCC(C)C)C(C)C)[C@@H](C)O)C(C)C)C(C)C)[C@@H](C)CC)[C@@H](C)OC(=O)[C@H](C(C)C)NC1=O,GI50,IGROV-1,813 nM
same,TGI,IGROV-1,2000 nM
same,GI50,786-0,1380 nM
same,LC50,786-0,4680 nM
same,TGI,786-0,2570 nM
same,growth at 0.008 µM,M14,99%
same,growth at 0.008 µM,HT-29 [1],92%
same,GI50,MDA-MB-231 [2],2630 nM
same,LC50,MDA-MB-231 [2],> 75900 nM
same,TGI,MDA-MB-231 [2],15500 nM
same,GI50,T47D [3]; read-out: GI50,167 nM
same,TGI,T47D [3]; read-out: TGI,466 nM
same,GI50,T47D [3]; read-out: pGI50 (converted),166 nM
same,TGI,T47D [3]; read-out: pTGI (converted),468 nM
same,Activity,Mus musculus,Toxic
same,growth at 0.008 µM,HOP-92,81%
same,growth at 0.008 µM,HOP-62,104%
same,growth at 0.008 µM,A498 [4],96%
same,growth at 0.008 µM,TK-10,118%
same,growth at 0.008 µM,MDA-MB-435 [5],103%
same,growth at 0.08 µM,RPMI-8226,113%
same,growth at 0.08 µM,OVCAR-5,93%
same,growth at 0.08 µM,RXF 393 [6],99%
same,growth at 0.08 µM,T47D [7],89%
same,growth at 0.8 µM,EKVX,53%
same,growth at 0.8 µM,SF-295,101%
same,growth at 0.8 µM,U-251,72%
same,growth at 0.8 µM,UACC-62,100%
same,growth at 0.8 µM,OVCAR-3,46%
same,growth at 0.8 µM,RXF 393 [8],97%
same,growth at 0.8 µM,Hs-578T [9],36%
same,growth at 8 µM,HT-29 [10],-68%
same,growth at 8 µM,KM12,-48%
same,growth at 8 µM,PC-3 [11],-91%
same,growth at 8 µM,MDA-MB-435 [12],-88%
same,growth at 80 µM,NCI-H522,-22%
same,growth at 80 µM,SK-MEL-28,-13%
same,growth at 80 µM,A498 [13],-91%
same,growth at 80 µM,ACHN,-76%
same,growth at 80 µM,PC-3 [14],-67%
same,growth at 80 µM,MDA-MB-231 [15],-43%
same,growth at 80 µM,Hs-578T [16],-40%
same,Activity,SW-620,inactive
same,IC50,[17],> 20000 nM
same,MBC,[17],> 20 µM
same,MIC,[17],> 20 µM
same,GI50,MOLT-4,20400 nM
same,LC50,MOLT-4,> 75900 nM
same,TGI,MOLT-4; read-out: pTGI,> 75900 nM

# — ChEMBL document CHEMBL1921722, “In vitro and in vivo evaluation of select kahalalide F analogs with antitumor and antifungal activities” (Bioorg Med Chem, 2011)
